Results from paper PMC9290582 (British Journal of Clinical Pharmacology, 2021).
One block for each molecule: values may come before it.

Legend:
[1] = Population pharmacokinetic analysis; format: in vivo, human; details: for CL/F, apparent clearance / Vp/F, apparent peripheral volume of distribution: parent; for Covariate effect ECOG 2—CL/F / Covariate effect Healthy subject—CL/F / Covariate effect Healthy subject—Vp/F / Covariate effect PPI—F1 (relative bioavailability): relative change (1 + estimate)
Summary of the method: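 Model: 2-compartment, 5-transit absorption chain, first-order absorption and elimination. Metabolite formation was CL/F × fraction metabolized, fixed at 0.4. BSV and BOV were exponential; residual error was additive on log scale. Precision was checked by bootstrap.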

[2] = Model-predicted steady-state exposure and covariate effects; format: in vivo, human; details: for Reduction of AUC24h,ss by coadministration of PPIs: population PK study; for Exposure lower with concomitant PPI use: relative to a reference patient
Summary of the method: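 Exposure simulated stochastically from the final population PK model at 100 mg BID. AUC24h,ss and Cmax,ss were reported as model-predicted medians (90% prediction interval) relative to a reference patient: B-cell malignancy, ECOG PS 0 or 1, no concomitant PPI. A covariate effect was deemed not relevant if its change and 95% CI fell within 0.8–1.25.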

[3] = test system: Bruton tyrosine kinase (BTK); details: cited from earlier work
[4] = cited from earlier work
[5] = healthy subjects; ref data on file; cited from earlier work
[6] = cited from earlier work; remark: listed apart in the source
[7] = high-calorie meal vs. fasting conditions; cited from earlier work
[8] = bootstrap 50th [2.5th, 97.5th percentile]
[9] = final model fixed effect, estimate (%RSE)
[10] = final model, bootstrap 50th [2.5th, 97.5th percentile]
[11] = relative to a reference cancer population

BSV CLM/F [1, 8]: 13.1 [9.22, 20.2] CV%
BSV QM/F [1, 8]: 40 [23.8, 59.2] CV%
BSV VcM/F [1, 8]: 53.3 [36.9, 71.1] CV%
BSV VpM/F [1, 8]: 21.2 [15.3, 41.2] CV%
BSV CLM/F ([1]; estimate (%RSE)): 11.8 (21.1) CV%
BSV QM/F ([1]; estimate (%RSE)): 40.7 (14.4) CV%
BSV VcM/F ([1]; estimate (%RSE)): 47.2 (12.1) CV%
BSV VpM/F ([1]; estimate (%RSE)): 19.2 (30.5) CV%
CLM/F, apparent clearance metabolite [1, 9]: 21.8 (1.98) L/h
VcM/F, apparent central volume of distribution metabolite [1, 9]: 22.7 (6.66) L
VpM/F, apparent peripheral volume of distribution metabolite [1, 9]: 89.2 (4.58) L
CLM/F, apparent clearance metabolite [1, 10]: 21.6 [20.2, 22.6] L/h
VcM/F, apparent central volume of distribution metabolite [1, 10]: 22.7 [19.5, 25.8] L
VpM/F, apparent peripheral volume of distribution metabolite [1, 10]: 88.1 [77.6, 97] L
Reduction of AUC24h,ss by coadministration of PPIs [2]: 36%
Exposure lower with concomitant PPI use [2]: 36%
Structure (SMILES): CC#CC(=O)NCCCC(=O)c1nc(-c2ccc(C(=O)Nc3ccccn3)cc2)c2c(N)nccn12 [ACP‐5862]
Potency for BTK inhibition relative to acalabrutinib [3]: approximately half as potent as acalabrutinib
Mean exposure relative to that of acalabrutinib [4]: approximately 2 fold

BOV F1 (between-occasion variability, relative bioavailability) [1, 8]: 55.3 [50.4, 61.1] CV%
BOV MTT (between-occasion variability) [1, 8]: 119 [104, 137] CV%
BSV CL/F (between-subject variability) [1, 8]: 24.1 [20.4, 28] CV%
BSV Vc/F [1, 8]: 284 [225, 367] CV%
BSV Vp/F [1, 8]: 33.9 [25, 42.4] CV%
BOV F1 (between-occasion variability, relative bioavailability) ([1]; estimate (%RSE)): 56.1 (1.80) CV%
BOV MTT (between-occasion variability) ([1]; estimate (%RSE)): 118 (2.39) CV%
BSV CL/F (between-subject variability) ([1]; estimate (%RSE)): 23.8 (5.86) CV%
BSV Vc/F ([1]; estimate (%RSE)): 270 (6.51) CV%
BSV Vp/F ([1]; estimate (%RSE)): 33.7 (6.96) CV%
Ka, first-order absorption rate constant [1, 9]: 1.48 (2.63) h^−1
MTT, mean transit time [1, 9]: 0.459 (4.16) h
CL/F, apparent clearance [1, 9]: 134 (1.97) L/h
Vp/F, apparent peripheral volume of distribution [1, 9]: 110 (3.45) L
Ka, first-order absorption rate constant [1, 10]: 1.48 [1.41, 1.55] h^−1
MTT, mean transit time [1, 10]: 0.460 [0.426, 0.492] h
CL/F, apparent clearance [1, 10]: 132 [126, 139] L/h
Vp/F, apparent peripheral volume of distribution [1, 10]: 108 [97.6, 120] L
Covariate effect ECOG 2—CL/F [1, 8]: −0.158 [−0.274, −0.032]
Covariate effect Healthy subject—CL/F [1, 8]: 0.467 [0.367, 0.569]
Covariate effect Healthy subject—Vp/F [1, 8]: −0.554 [−0.6, −0.496]
Covariate effect PPI—F1 (relative bioavailability) [1, 8]: −0.368 [−0.49, −0.228]
Covariate effect ECOG 2—CL/F ([1]; estimate (%RSE)): −0.171 (36.2)
Covariate effect Healthy subject—CL/F ([1]; estimate (%RSE)): 0.467 (19.3)
Covariate effect Healthy subject—Vp/F ([1]; estimate (%RSE)): −0.556 (5.59)
Covariate effect PPI—F1 (relative bioavailability) ([1]; estimate (%RSE)): −0.358 (7.01)
BOV on MTT ([1]; remaining variability in absorption not related to PPIs): 118%
Reduction of AUC24h,ss by coadministration of PPIs [2]: 36%
AUC24h,ss higher in subjects with ECOG PS ≥ 2 [2, 11]: 21%
AUC24h,ss lower in healthy subjects [2, 11]: 32%
Cmax,ss higher in subjects with ECOG PS ≥ 2 [2, 11]: 14%
Cmax,ss lower in healthy subjects [2, 11]: 24%
Exposure lower with concomitant PPI use [2]: 36%
Structure (SMILES): CC#CC(=O)N1CCC[C@H]1c1nc(-c2ccc(C(=O)Nc3ccccn3)cc2)c2c(N)nccn12 [acalabrutinib]
Decrease of AUC on coadministration with omeprazole (PPI) [5]: 43%
Solubility dependence on pH [6]: decreases with increasing gut pH
Effect of a high-calorie meal on Cmax [7]: delayed and decreased
Effect of a high-calorie meal on mean AUC [7]: similar
